Experimental data as given in the M2OR odorant receptor database.

How the values were obtained:
Details in all cases: stereoisomer not certain
UniProt L7N210 = target: T1, UniProt L7N210
T1 sequence (whole entry): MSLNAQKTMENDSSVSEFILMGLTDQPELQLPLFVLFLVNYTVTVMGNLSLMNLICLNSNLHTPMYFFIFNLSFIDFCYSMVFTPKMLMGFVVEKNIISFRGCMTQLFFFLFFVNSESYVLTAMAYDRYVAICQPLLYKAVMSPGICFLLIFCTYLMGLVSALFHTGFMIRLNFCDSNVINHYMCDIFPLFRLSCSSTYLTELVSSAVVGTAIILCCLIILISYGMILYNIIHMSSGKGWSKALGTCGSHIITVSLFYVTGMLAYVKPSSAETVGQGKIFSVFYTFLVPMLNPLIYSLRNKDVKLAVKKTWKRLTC
Procedure, shortened: (§1)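 Assay methods differ from source to source, frequently being transient luciferase assays in mammalian cell lines. For each receptor–molecule pair, the label responsive (active) applies when the original authors judged the measured signal statistically different from baseline, and non-responsive (inactive) applies otherwise.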

UniProt Q3KPB0 = target: T2, UniProt Q3KPB0
T2 sequence (whole entry): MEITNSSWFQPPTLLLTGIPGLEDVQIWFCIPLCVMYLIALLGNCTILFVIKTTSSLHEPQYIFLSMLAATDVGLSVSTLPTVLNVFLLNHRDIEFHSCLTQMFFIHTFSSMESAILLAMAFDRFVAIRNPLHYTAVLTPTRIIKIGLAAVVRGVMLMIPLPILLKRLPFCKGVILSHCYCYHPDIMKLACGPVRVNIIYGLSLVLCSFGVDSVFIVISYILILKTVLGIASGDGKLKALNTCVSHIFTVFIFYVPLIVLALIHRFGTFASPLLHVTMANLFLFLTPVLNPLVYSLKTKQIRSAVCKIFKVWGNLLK
Procedure, shortened: as §1

UniProt Q3U0P3 = target: T3, UniProt Q3U0P3
T3 sequence (whole entry): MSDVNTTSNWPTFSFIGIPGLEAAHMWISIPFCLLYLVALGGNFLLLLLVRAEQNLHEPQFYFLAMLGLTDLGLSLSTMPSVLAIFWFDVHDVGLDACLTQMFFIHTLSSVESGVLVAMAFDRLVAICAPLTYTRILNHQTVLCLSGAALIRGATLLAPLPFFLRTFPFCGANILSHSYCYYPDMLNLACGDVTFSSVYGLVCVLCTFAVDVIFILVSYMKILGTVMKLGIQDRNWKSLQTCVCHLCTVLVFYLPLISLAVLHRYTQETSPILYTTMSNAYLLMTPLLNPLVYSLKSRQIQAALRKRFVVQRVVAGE
Procedure, shortened: as §1

UniProt Q7TQU8 = target: T4, UniProt Q7TQU8
T4 sequence (whole entry): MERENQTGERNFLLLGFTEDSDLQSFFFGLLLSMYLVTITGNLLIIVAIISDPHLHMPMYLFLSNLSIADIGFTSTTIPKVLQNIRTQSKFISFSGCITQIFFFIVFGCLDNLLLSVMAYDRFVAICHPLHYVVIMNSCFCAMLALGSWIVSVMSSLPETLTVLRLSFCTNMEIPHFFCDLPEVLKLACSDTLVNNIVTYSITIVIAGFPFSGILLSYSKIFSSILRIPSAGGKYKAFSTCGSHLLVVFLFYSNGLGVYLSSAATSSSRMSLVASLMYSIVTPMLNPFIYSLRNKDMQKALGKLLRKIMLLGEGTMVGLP
Procedure, shortened: as §1

UniProt Q7TQV4 = target: T5, UniProt Q7TQV4
T5 sequence (whole entry): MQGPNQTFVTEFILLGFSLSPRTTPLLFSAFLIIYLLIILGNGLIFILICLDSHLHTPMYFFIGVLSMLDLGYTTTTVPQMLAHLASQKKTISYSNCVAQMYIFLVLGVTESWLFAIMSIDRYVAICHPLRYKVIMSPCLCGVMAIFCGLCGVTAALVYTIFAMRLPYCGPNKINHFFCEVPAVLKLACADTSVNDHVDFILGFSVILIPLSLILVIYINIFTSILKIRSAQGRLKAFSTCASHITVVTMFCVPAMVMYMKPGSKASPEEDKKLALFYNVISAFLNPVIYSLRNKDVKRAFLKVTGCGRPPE
Procedure, shortened: as §1

UniProt Q7TR71 = target: T6, UniProt Q7TR71
T6 sequence (whole entry): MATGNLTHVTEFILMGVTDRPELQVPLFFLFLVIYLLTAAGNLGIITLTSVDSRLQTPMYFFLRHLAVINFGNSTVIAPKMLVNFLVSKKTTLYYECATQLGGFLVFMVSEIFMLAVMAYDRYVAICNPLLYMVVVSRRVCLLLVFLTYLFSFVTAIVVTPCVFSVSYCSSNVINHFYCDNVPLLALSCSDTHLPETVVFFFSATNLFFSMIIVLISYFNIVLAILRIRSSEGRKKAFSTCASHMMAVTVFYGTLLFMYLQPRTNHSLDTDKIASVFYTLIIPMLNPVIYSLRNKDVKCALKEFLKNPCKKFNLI
Procedure, shortened: as §1

UniProt Q7TR79 = target: T7, UniProt Q7TR79
T7 sequence (whole entry): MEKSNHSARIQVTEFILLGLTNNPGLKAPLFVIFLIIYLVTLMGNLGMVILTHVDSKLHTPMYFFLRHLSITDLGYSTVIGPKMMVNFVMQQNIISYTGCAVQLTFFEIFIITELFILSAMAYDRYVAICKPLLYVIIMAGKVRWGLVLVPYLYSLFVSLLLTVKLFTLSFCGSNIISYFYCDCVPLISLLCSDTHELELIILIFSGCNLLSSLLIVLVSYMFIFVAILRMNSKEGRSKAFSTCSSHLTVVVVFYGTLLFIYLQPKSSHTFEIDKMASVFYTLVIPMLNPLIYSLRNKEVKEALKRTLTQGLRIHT
Procedure, shortened: as §1

UniProt Q7TRA3 = target: T8, UniProt Q7TRA3
T8 sequence (whole entry): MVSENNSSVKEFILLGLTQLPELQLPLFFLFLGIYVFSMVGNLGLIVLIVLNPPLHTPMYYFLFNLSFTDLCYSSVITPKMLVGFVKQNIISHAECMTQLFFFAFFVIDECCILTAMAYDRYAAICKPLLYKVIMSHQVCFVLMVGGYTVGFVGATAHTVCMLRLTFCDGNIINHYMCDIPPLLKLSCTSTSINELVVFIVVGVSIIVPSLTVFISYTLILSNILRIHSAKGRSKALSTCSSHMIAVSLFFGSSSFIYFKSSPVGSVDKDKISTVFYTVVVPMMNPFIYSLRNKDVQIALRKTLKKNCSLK
Procedure, shortened: as §1

UniProt Q7TRE4 = target: T9, UniProt Q7TRE4
T9 sequence (whole entry): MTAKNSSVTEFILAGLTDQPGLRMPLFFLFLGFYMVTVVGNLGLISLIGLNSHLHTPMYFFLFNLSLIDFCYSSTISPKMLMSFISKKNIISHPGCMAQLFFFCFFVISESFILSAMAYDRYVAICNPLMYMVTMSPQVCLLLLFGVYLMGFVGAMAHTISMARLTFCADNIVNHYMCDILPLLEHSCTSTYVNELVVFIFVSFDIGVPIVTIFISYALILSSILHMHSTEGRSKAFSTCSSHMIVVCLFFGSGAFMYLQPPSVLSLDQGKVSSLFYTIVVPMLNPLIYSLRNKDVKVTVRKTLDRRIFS
Procedure, shortened: as §1

UniProt Q7TRW1 = target: T10, UniProt Q7TRW1
T10 sequence (whole entry): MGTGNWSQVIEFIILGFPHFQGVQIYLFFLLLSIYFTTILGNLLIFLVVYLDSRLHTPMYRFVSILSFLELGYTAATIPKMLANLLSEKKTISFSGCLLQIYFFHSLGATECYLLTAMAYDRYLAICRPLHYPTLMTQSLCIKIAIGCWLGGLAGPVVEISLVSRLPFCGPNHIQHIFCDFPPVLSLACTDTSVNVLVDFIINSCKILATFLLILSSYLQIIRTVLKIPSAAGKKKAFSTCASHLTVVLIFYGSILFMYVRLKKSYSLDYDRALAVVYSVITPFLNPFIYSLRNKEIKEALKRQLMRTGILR
Procedure, shortened: as §1

UniProt Q7TRX0 = target: T11, UniProt Q7TRX0
T11 sequence (whole entry): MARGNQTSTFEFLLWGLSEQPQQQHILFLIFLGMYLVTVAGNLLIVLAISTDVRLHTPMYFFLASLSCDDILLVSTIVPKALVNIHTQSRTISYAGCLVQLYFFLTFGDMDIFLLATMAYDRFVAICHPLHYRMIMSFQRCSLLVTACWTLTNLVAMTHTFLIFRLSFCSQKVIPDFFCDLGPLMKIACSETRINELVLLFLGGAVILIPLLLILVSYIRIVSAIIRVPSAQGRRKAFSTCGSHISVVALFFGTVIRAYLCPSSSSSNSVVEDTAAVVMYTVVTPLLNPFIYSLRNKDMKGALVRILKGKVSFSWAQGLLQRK
Procedure, shortened: as §1

UniProt Q8VEU7 = target: T12, UniProt Q8VEU7
T12 sequence (whole entry): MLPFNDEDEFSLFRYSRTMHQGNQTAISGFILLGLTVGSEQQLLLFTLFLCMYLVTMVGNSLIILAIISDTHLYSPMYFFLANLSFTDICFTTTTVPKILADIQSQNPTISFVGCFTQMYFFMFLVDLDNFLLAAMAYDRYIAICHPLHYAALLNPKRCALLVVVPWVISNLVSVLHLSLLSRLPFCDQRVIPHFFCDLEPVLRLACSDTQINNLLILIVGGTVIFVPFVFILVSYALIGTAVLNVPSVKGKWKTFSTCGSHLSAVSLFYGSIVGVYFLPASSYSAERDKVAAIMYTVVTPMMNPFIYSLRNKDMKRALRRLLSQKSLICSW
Procedure, shortened: as §1

UniProt Q8VF05 = target: T13, UniProt Q8VF05
T13 sequence (whole entry): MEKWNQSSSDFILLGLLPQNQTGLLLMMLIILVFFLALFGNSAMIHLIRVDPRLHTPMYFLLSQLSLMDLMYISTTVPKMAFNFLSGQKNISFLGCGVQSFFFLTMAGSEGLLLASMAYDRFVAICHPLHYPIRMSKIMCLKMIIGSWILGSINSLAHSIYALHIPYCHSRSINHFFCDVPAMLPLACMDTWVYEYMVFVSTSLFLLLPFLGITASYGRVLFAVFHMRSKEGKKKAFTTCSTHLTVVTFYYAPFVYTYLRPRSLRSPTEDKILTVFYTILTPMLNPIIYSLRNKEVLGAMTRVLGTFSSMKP
Procedure, shortened: as §1

UniProt Q8VF24 = target: T14, UniProt Q8VF24
T14 sequence (whole entry): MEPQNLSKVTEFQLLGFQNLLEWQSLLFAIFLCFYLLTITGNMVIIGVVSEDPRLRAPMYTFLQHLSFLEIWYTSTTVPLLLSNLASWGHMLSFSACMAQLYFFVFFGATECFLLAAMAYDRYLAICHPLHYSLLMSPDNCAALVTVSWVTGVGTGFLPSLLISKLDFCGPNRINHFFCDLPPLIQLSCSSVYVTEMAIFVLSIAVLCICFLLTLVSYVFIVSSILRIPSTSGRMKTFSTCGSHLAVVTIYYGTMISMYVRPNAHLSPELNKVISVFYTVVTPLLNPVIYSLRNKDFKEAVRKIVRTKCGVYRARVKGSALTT
Procedure, shortened: as §1

UniProt Q8VF43 = target: T15, UniProt Q8VF43
T15 sequence (whole entry): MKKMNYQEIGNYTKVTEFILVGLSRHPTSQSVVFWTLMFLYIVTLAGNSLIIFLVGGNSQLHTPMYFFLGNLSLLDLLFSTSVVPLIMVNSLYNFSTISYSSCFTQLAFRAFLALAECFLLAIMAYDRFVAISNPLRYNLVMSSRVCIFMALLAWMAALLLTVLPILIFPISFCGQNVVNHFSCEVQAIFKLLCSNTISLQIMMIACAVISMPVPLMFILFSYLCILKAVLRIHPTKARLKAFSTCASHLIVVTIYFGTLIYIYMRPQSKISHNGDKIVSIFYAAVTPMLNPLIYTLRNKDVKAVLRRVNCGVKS
Procedure, shortened: as §1

UniProt Q8VF44 = target: T16, UniProt Q8VF44
T16 sequence (whole entry): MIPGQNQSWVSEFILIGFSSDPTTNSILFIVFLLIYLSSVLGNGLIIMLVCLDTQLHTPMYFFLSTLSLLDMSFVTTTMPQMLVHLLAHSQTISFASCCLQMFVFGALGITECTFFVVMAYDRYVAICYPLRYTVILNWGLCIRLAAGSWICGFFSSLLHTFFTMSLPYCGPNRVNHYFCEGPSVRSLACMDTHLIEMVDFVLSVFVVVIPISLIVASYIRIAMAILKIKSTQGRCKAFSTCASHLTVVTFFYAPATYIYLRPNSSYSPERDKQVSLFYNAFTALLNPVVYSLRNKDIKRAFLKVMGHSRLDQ
Procedure, shortened: as §1

UniProt Q7TRM0 = target: UniProt Q7TRM0
Procedure, shortened: as §1

UniProt Q7TRN9 = target: UniProt Q7TRN9
Procedure, shortened: as §1

UniProt Q7TRR8 = target: UniProt Q7TRR8
Procedure, shortened: as §1

UniProt Q8VF06 = target: UniProt Q8VF06
Procedure, shortened: as §1

Measured: odorant receptor agonist call

Chain of UniProt Q7TRM0 (Q7TRM0 as listed by the source): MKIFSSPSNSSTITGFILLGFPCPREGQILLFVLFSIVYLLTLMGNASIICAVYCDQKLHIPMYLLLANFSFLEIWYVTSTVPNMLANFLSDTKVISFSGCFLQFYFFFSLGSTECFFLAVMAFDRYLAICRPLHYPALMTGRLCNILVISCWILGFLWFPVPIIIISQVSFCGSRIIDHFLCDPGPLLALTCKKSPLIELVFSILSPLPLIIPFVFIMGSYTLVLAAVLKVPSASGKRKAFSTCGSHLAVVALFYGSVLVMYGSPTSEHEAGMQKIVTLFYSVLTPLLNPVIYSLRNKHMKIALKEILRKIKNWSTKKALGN
Chain of UniProt Q8VF06 (Q8VF06 as listed by the source): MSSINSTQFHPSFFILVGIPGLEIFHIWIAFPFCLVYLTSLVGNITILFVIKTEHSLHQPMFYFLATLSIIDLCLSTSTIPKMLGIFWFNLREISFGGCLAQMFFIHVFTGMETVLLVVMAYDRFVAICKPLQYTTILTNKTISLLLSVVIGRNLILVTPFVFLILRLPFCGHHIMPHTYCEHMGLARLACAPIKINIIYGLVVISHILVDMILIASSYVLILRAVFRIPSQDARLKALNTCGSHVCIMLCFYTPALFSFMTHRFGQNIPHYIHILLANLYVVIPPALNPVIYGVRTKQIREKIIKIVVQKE
Chain of UniProt Q7TRN9 (Q7TRN9 as listed by the source): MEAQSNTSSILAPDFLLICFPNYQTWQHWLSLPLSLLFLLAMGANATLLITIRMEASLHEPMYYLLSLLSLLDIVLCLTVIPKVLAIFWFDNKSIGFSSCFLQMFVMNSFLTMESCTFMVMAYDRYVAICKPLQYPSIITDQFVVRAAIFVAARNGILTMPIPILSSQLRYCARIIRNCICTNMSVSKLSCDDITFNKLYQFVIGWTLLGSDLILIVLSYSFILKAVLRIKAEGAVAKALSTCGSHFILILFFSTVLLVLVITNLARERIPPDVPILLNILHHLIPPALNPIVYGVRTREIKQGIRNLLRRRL
Chain of UniProt Q7TRR8 (Q7TRR8 as listed by the source): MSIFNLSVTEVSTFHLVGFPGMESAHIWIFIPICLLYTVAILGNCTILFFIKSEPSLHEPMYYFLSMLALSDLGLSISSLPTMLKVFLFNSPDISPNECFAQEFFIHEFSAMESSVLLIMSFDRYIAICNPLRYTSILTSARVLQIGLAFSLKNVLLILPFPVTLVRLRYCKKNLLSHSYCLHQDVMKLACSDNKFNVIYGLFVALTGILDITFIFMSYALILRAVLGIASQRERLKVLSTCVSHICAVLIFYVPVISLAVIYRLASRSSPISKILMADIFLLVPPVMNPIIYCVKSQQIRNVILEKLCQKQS

O=c1cc(O)c2ccccc2o1
not listed: UniProt Q7TRM0 | UniProt Q7TRN9 | UniProt Q7TRR8 | UniProt Q8VF06
inactive: all other assays above

O=CC=Cc1ccccc1
inactive: UniProt L7N210 | UniProt Q3KPB0 | UniProt Q3U0P3 | UniProt Q7TQU8 | UniProt Q7TR79 | UniProt Q7TRX0 | UniProt Q8VF43

O=C(O)CCCCCCCBr
inactive: UniProt Q7TRM0 | UniProt Q7TRR8 | UniProt Q8VF06
active: UniProt Q7TRN9

C=CCc1ccccc1
active: UniProt Q7TRW1
inactive: UniProt L7N210 | UniProt Q7TQV4 | UniProt Q7TR71 | UniProt Q7TRA3 | UniProt Q7TRE4 | UniProt Q8VEU7 | UniProt Q8VF05 | UniProt Q8VF24 | UniProt Q8VF44
